The sample as a whole holds a higher share of hits than the screen did.
CHOP inh = inhibitors of CHOP promoter induction, primary screen, cell-based, unfolded protein response, luciferase reporter; CHO-K1 CHOP-promoter luciferase, tunicamycin-induced, 15-18 h; inhibition, % at 10 µM; hit rate 3.8% among 220,000;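 active = compounds that reduced the stress-induced luciferase reporter signal by more than about 70% of percent inhibition, limit read from the data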;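 also: 0% = tunicamycin plus vehicle and 100% = wells without tunicamycin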
UPR CHOP act = activators of apoptotic CHOP UPR arm, primary screen, cell-based, CHO-CHOP luciferase reporter, luminescence, uHTS. UPR activation; percent of tunicamycin response over DMSO baseline. activation, % at 10 µM. hit rate 0.34% among 330,000;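 active = at 10 µM dose, activation of 40% or more, normalized to positive control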;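 also: 100% = tunicamycin at 10 µg/mL and 0% = DMSO alone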
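Test system: CHO CHOP reporter cells. Input: 500 CHO-CHOP cells per well. Medium: F12 with 10% FBS. Technique: luciferase luminescence. Measure: percent activation relative to tunicamycin control. Dosing: 10 µM compound, 0.5% DMSO. Timing: 16-18 h cell attachment, then 6 h compound exposure, 37 °C.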
TbMetRS inhib = T. brucei MetRS inhibitors, primary screen, biochemical, luminescence | methionyl-tRNA synthetase (Trypanosoma brucei brucei) | purified T. brucei MetRS, ATP depletion, Kinase-Glo luminescence | inhibition, % at 11.9 µM | hit rate 0.4% among 360,000 | AID 624268, 2012;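 active = inhibition above a per-plate cutoff of the control wells' mean inhibition plus 3 SD, cut at about 5.5% in these data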;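 also: 0% = DMSO wells median and 100% = median of wells with control inhibitor compound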
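Material: T. brucei methionyl-tRNA synthetase, purified; reagent: substrates ATP, L-methionine and bulk Escherichia coli tRNA; dosing: 11.9 µM single point; timing: 15 min plus 2 h at 25 °C; detection: luminescence of leftover ATP; evaluation: % inhibition; control set: DMSO-only wells as low control; replicates: singlicate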
V-ATPase pHluor = regulators of yeast V-ATPase proton pumping, primary screen, pHLuorin cytosolic pH fluorescence; S. cerevisiae; response, % at 10 µM; hit rate 0.37% among 350,000; AID 504577, 2011; in the data active = response mostly above about 7.3%, no sharp cut-off; inactive = mostly below about 5.4%; also: actives read high
XBP1 UPR activ = activators of adaptive XBP1 UPR arm, primary screen, cell-based, CHO-XBP1 luciferase reporter, luminescence, uHTS; activation, % at 20 µM; hit rate 0.33% among 330,000; AID 463104, 2010; IRE1-XBP1 UPR activation; percent of tunicamycin response, DMSO as zero;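 active = versus positive control, 20 µM dose yields 30% or more activation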;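 also: 100% = tunicamycin at 10 µg/mL and 0% = DMSO only wells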
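Material: CHO cell line with stable XBP1 luciferase reporter; buffer or medium: F12 medium containing 10% fetal bovine serum; compound: single point, 20 µM final compound, 1% DMSO; incubation: 6 h treatment, 37 °C; measured by: glow luminescence from Steady-Glo reagent; evaluation: activation, % of tunicamycin; control set: tunicamycin high, DMSO low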
V-ATPase pH SP = yeast V-ATPase proton pumping modulators, confirmation, S. cerevisiae, pH-sensitive GFP, second cherry-pick. shares compounds with V-ATPase pHluor. S. cerevisiae pHLuorin cytosolic pH, V-ATPase proton transport. response, % at 10 µM. hit rate 2% among 980; in the data active = response above about 24%;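 also: plate controls were vehicle wells for no effect and positive control wells for full effect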
Active calls of the source: *; nt = no result given.

SMILES	CHOP inh	UPR CHOP act	TbMetRS inhib	V-ATPase pHluor	XBP1 UPR activ	V-ATPase pH SP
Cc1ccc(NS(=O)(=O)c2cccc(C(=O)N3CCCCCCC3)c2)cc1	nt	0.2	-0.4	11.1*	1.1	-0.8
O=C(NCC1CCCO1)C(c1ccc(F)cc1)N(C(=O)Cn1nnc(-c2ccc(F)cc2)n1)c1cccc(O)c1 (stereo not drawn)	26.9	0.5	-1.5	-2.0	-1.1	nt
CCC1Oc2ccccc2N(CC(=O)NCc2cccs2)C1=O (stereo not drawn)	-8.7	-1.5	-0.2	11.9*	-2.5	1.2
CCC(C)NC(=O)Cn1ccc2cc(S(=O)(=O)N3CCCCCC3)ccc21 (stereo not drawn)	nt	1.2	0.6	-2.8	-6.5	nt
CCOc1ccc(-c2nnn(CC(=O)Nc3cccc(OC)c3)n2)cc1OCC	49.1	-1.1	-0.7	-0.7	-1.7	nt
COc1cc(CC(=O)OCC(=O)NC2CCCC2)cc(OC)c1OC	nt	-0.4	0.2	12.2*	-4.3	-0.8
O=C(NCc1cccnc1)c1cc(C2CCCCN2C(=O)CCCc2ccccc2)on1 (stereo not drawn)	nt	nt	0.0	nt	nt	nt
CCCSc1nsc(NC(=O)CC)n1	-18.0	1.2	-0.7	-0.9	-1.1	nt
CC(C)(C)C(=O)Nc1ccc(S(=O)(=O)N2CCCC2)cc1	nt	-1.7	-1.2	8.5*	-5.6	0.2
O=C(c1ccc(CSc2nc3ccncc3[nH]2)cc1)N1CCCCC1	12.0	2.3	-0.1	2.6	-3.0	nt
Cc1ccc(-c2nc(N)n(S(=O)(=O)c3ccc(C)cc3)n2)cc1	17.8	0.2	-0.5	8.7*	-3.1	-0.9
Cc1cccc(-n2nc([N+](=O)[O-])c(=NC3CCN(Cc4ccccc4)CC3)n2O)c1	25.6	-2.0	-0.1	12.7*	-1.1	-1.7
CCc1ccc(/C(C)=N/NC(=O)CNC(=O)/C=C/c2ccco2)cc1	nt	0.6	-0.7	24.7*	1.0	0.2
C(=C\c1nnc(-c2cccs2)o1)/c1ccccc1	-9.9	3.9	-1.1	12.9*	-1.2	4.3
N#C/C(C(=O)NCc1ccccc1)=C1/N=C(NC(=O)c2ccco2)c2ccccc21	12.7	-0.4	-0.6	0.8	3.1	nt
COc1ccc(Nc2nnc(C)c(=O)[nH]2)c(OC)c1	47.0	-0.7	-0.1	11.5*	-3.8	-0.6
COc1cc(C(=S)N2CCCC2)ccc1OCc1ccccc1	nt	5.5	-0.7	1.2	10.7	nt
Cc1noc(NS(=O)(=O)c2ccc(NC(=O)COc3ccc(Cl)cc3Cl)cc2)c1C	1.5	-0.9	4.1	-5.1	0.3	nt
COC(=O)C(CCSC)NC(=O)CNS(=O)(=O)c1ccc(F)cc1 (stereo not drawn)	-11.8	-0.8	0.1	11.9	1.3	nt
Cc1c(O)ccc2c(CN3CCN(Cc4ccccc4)CC3)cc(=O)oc12	nt	-2.5	-0.3	-1.0	1.8	nt
CN1CCCN(c2cc(-c3ccc4ccccc4c3)nc3ccnn23)CC1	nt	nt	0.0	nt	nt	nt
C/C=N/NC(=O)CCNC(=O)c1ccccc1	-21.8	1.9	0.5	4.4	-0.4	nt
C=CCc1cc(OC)ccc1OCCCCn1cncn1	nt	2.6	0.6	-0.4	-2.4	nt
CCOC(=O)c1nc2c(ccc3ccccc32)cc1C	23.8	2.1	-0.9	2.7	2.4	-0.7
O=C(c1ccc(Cn2cc([N+](=O)[O-])cn2)o1)N1N=C(C(F)F)CC1(O)C(F)F (stereo not drawn)	27.0	0.1	0.3	1.8	-2.3	nt
CC(C)c1ccc(NC(=O)c2csnn2)cc1	40.4	0.4	-1.0	-3.8	-1.8	nt
CCN(CC)c1ccc(S(=O)(=O)N2CCCCC2)cc1NC(=O)CSCc1c(C)noc1C	nt	nt	0.1	10.2*	nt	-3.5
CC(CNC(=O)c1cccs1)c1ccc([N+](=O)[O-])cc1 (stereo not drawn)	-2.6	4.6	-0.9	-3.7	-3.3	nt
N#CCc1c(C#N)c(N)nc(N2CCCC(O)C2)c1C#N (stereo not drawn)	13.5	0.1	-0.6	10.8*	-2.0	-0.2

Screening data (PubChem BioAssay)
